Lmaj promast: reduces viability of Leishmania major promastigotes; resazurin fluorescence viability; inhibition, % at 10 µM; actives 9% (n = 200,000); in the data active = inhibition above about 50%;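 note: promastigotes grown with compound for 44 hours at 28 °C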
HCT116 PTEN-null: PTEN-deleted cell growth suppression. HCT116 PTEN-null viability, CellTiter-Glo, 60 h; stronger effect = lower value. viability, % at 10 µM. actives 1.2% (n = 140,000);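 active = viability at or below a set limit, 4 SD under the median of all tested compounds, cut at about 3.7% in these data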;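 note: PTEN knockout HCT116 line with beta catenin targeted HCT116 as companion control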
TNAP inh no acc: blocks human TNAP activity with no phosphate acceptor present | purified TNAP, CDP-star luminescence, 30 min | AID 1012 | actives 0.26% (n = 200,000) | inhibition, % at 20 µM;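 active = tissue-nonspecific alkaline phosphatase inhibition above about 50% at 20 µM in the single-dose screen, limit read from the data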;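 note: 0% = DMSO negative control and 100% = EDTA positive control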
Target sequence (P05186 whole entry, looked up): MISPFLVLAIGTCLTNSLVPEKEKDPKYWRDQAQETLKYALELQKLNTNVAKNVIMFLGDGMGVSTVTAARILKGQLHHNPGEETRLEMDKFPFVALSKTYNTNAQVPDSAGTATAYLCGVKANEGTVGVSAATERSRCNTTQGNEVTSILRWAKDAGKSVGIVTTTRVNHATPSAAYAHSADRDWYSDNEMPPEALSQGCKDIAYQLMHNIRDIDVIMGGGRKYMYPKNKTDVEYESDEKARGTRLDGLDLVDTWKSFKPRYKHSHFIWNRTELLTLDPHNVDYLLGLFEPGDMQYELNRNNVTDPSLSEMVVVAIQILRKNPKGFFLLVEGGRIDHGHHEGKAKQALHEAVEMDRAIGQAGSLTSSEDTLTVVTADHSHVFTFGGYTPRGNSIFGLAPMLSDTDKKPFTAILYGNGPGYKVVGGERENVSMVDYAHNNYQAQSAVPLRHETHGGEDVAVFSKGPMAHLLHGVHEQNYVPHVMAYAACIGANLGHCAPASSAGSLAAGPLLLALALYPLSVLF
TNAP inh hi DEA: inhibitors of human TNAP at high phosphate acceptor concentration; purified TNAP, CDP-star luminescence, 1 M DEA; actives 0.03% (n = 200,000); AID 1135; inhibition, % at 20 µM; P05186;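 active = over 50% inhibition of tissue-nonspecific alkaline phosphatase at 20 µM in the single-dose screen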;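 note: plate controls were DMSO wells for no effect and EDTA-quenched wells as full inhibition for full effect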
HCT116 bCat-KO: beta-catenin-lacking colon tumor cell growth suppression | HCT116 beta-catenin knockout viability, CellTiter-Glo, 60 h; stronger effect = lower value | viability, % at 10 µM | actives 1.5% (n = 140,000) | AID 818;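 active = viability at or under a set limit, the compound median less 4 SD, cut at about 6% in these data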;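 note: 0% = Hyamine 1622 control at 20 µM and 100% = untreated cell control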
TNAP act hi DEA: activators of human TNAP at high phosphate acceptor concentration | P05186 | purified TNAP, CDP-star luminescence, 1 M DEA, 30 min; stronger effect = higher value; 0 = EDTA background, 1 = DMSO-only activity | activation factor at 20 µM | 200,000 tested, under 10 active;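 active = activation factor at least 2 at 20 µM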
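Control set: EDTA negative control, DMSO positive control / Assay system: human TNAP / Quantity: TNAP 1/800 final / Evaluation: TNAP activation factor scaled between EDTA and DMSO control wells / Measured by: luminescent substrate turnover signal / Compound dosing: one dose, 20 µM / Times: 30 min enzyme reaction at room temperature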
* = called active by the depositor; . = no result given. The list is not random: actives were taken first. Their share in the collection is about 9.6%.

SMILES	Lmaj promast	HCT116 PTEN-null	TNAP inh no acc	TNAP inh hi DEA	HCT116 bCat-KO	TNAP act hi DEA
Cc1ccc(-n2cc(S(=O)(=O)c3ccc(C)cc3)[nH]c2=O)cc1	1.1	.	-1.0	3.1	.	1
CN1/C(=C/C2CC(=O)N(c3cccc4ccccc34)C2=O)C(C)(C)c2ccccc21 (stereo not given)	0.6	92.0	-7.2	-6.6	89.3	1.1
COc1ccccc1C(=O)NNC(=S)NC(=O)c1ccco1	7.5	13.3	-153.9	-1.6	11.4	1
COc1coc(/C=C/C(=O)O)cc1=O	-4.6	98.2	-7.7	-2.8	91.2	1
COc1cc(C(=O)Oc2ccccc2/C=N/NC(=O)c2ccc(C)cc2)cc(OC)c1OC	76.2*	4.9	-4.4	-0.1	9.3	1
Cc1ccc(OCCN2CCN(CC(O)Cn3c4ccccc4c4ccccc43)CC2)cc1 (stereo not given)	77.1*	1.4*	-3.5	3.0	1.2*	1
CCOC(=O)c1ccc(NC(=O)C2CCCN(S(=O)(=O)c3ccc(F)cc3)C2)cc1 (stereo not given)	59.1*	14.2	-0.2	-8.7	9.2	1.1
COc1ccc(NS(=O)(=O)c2ccc(O)c(NC(=O)c3cc4c(C)nn(-c5ccc(F)cc5)c4s3)c2)cc1	-17.0	90.5	-10.0	0.3	91.4	1
O=C(NCC1CCCO1)C(=O)c1c[nH]c2ccccc12 (stereo not given)	-2.0	.	-8.0	-1.5	.	1
Cc1ccc(C)c2[nH]c(=O)c(C(c3nnnn3CCc3ccccc3)N3CCOCC3)cc12 (stereo not given)	100.1*	90.6	-12.5	-4.5	91.1	1
COc1ccc(/C=N/NC(=O)CN(C2=NS(=O)(=O)c3ccccc32)c2ccccc2)cc1	56.2*	92.7	0.1	0.8	93.4	1
CCC1CCCCN1Cc1nc2c(c(=O)n(C)c(=O)n2C)n1CCC(C)C (stereo not given)	35.1	.	-7.1	-2.7	.	1
CCOC(=O)c1nn(-c2ccccc2C)c2nc(-c3ccc(Cl)cc3)c(C#N)c(=O)n12	-1.5	2.1*	-13.5	-7.6	1.7*	1.1
Cc1cc(OCC(=O)N2CCOCC2)c(C(C)C)cc1Cl	80.4*	73.7	-7.3	-2.3	88.5	1
Cn1c(C(=O)NCCCN2CCCCCC2)cc2c(=O)n(C)c3ccccc3c21	66.7*	80.1	-10.1	-7.8	87.8	1.1
O=C(O)c1ccccc1C(=O)NNc1ccc(Cl)cc1Cl	-2.3	.	-5.2	3.0	.	1
COc1cc(N)ccc1NC(=O)c1cccs1	72.9*	91.2	-8.1	-2.9	100.2	1
COc1cccc(C(C)NC(=O)Nc2cc(Cl)ccc2OC)c1 (stereo not given)	-6.0	.	-12.6	0.0	.	1
CC(C)(C)C(=O)Nc1ccc(C(=O)N/N=C/c2ccccc2OC(=O)c2ccc(Cl)cc2)cc1	54.8*	11.2	-11.0	-2.9	13.2	1
CCN(CC)S(=O)(=O)c1ccc(N2CCCC2)c(NS(=O)(=O)c2ccc(F)cc2)c1	60.2*	81.4	-6.0	2.5	76.3	1
CCCCN(C)C(=O)C1CCN(CCCc2ccccc2)CC1	82.3*	68.6	-7.6	-2.5	60.4	1
Cc1ccc(C)n1-c1ccc(C(=O)Nc2ccccc2)cc1	12.1	17.3	-6.9	-5.3	22.4	1.1
CCN1C(=O)/C(=C2\C=Cc3cc(C)ccc3N2CC)OC1=S	2.1	92.4	17.2	15.4	93.7	0.8
O=S(=O)(/C(=C/c1ccc(C(F)(F)F)cc1)c1nc2ccccc2[nH]1)c1ccccc1	100.4*	1.6*	0.2	-3.2	1.5*	1
CC(C)CC(NC(=O)c1ccc(Cl)cc1)C(=O)OCc1cc([N+](=O)[O-])cc2c1OCOC2 (stereo not given)	4.7	88.1	-8.2	0.7	93.0	1
SMILES	Lmaj promast	HCT116 PTEN-null	TNAP inh no acc	TNAP inh hi DEA	HCT116 bCat-KO	TNAP act hi DEA
C=CCN(CC=C)S(=O)(=O)c1ccc(NC(=S)NC(=O)Cc2ccc(OC)cc2)cc1	61.5*	90.8	-0.7	3.8	83.0	1
CCCCc1oc2ccccc2c1C(=O)c1cc(I)c(OCCN(CC)CC)c(I)c1	98.8*	17.0	-11.1	-3.3	12.9	1
COc1ccccc1NS(=O)(=O)c1ccc(C)c(NC(=O)NC2CCCCC2)c1	100.2*	86.9	-29.3	-7.1	79.4	1.1
CCn1c2ccccc2c2nnc(SCC(=O)N(C)C3CCS(=O)(=O)C3)nc21 (stereo not given)	66.1*	93.8	-5.5	1.0	94.5	1
O=C(c1nn2c(C(F)(F)F)cc(-c3ccco3)nc2c1Br)N1CCCc2ccccc21	9.3	80.0	3.2	5.5	66.1	0.9
CCCCNC(=O)c1c[nH]c2ccc(S(=O)(=O)N3CCOCC3)cc2c1=O	0.6	.	-5.9	-0.4	.	1
COC(=O)c1ccccc1NC(=O)c1cc([N+](=O)[O-])nn1Cc1ccccc1	-0.2	92.8	-16.3	0.9	99.6	1
Cc1cc(-c2n[nH]c(=S)n2CC(C)C)cs1	-3.8	100.0	11.6	-0.5	94.6	1
NNc1nc(-c2ccccc2)cc(-c2ccccc2O)n1	89.4*	38.3	9.2	6.4	32.8	0.9
COC(=O)[C@@]1(Cc2ccc(OC)cc2)[C@H]2c3cc(C(=O)N(C)C)n(Cc4ccc(OC(F)(F)F)cc4)c3C[C@H]2CN1C(=O)c1ccccc1	50.1*	18.3	-9.7	-5.7	17.7	1.1
COc1ccc(CCn2c(N)c(C#N)c3nc4ccccc4nc32)cc1OC	91.4*	99.0	-8.3	-1.5	86.5	1
CCOC(=O)C1=C(Nc2ccccc2)CC(C)(O)C(C(=O)OCC)C1c1ccc(Cl)cc1 (stereo not given)	5.2	55.8	-6.0	-6.3	66.1	1.1
Oc1cccc(/C=N/NC(=S)Nc2cccnc2)c1O	98.8*	7.7	-174.4	0.9	12.0	1
COc1ccc(Cn2c3ccc(OC)cc3c3nc4ccccc4nc32)cc1	0.5	6.7	-27.0	2.8	6.7	1
CCCCN(C)C(=O)C1CCC(=O)N(c2cc(OC)c(OC)c(OC)c2)C1c1ccc(OC)cc1 (stereo not given)	-2.8	0.7*	-5.9	-4.9	0.9*	1
Clc1ccc(/C=C/c2ncc3ccccn23)cc1	9.1	.	-10.0	0.2	.	1
O=[N+]([O-])c1cccc(/C=N/n2c(-c3cccnc3)n[nH]c2=S)c1	55.0*	92.4	12.6	-3.7	93.9	1
c1ccc(C(c2ccccc2)c2noc(CN3CCN(CC4CC4)CC3)n2)cc1	55.1*	.	-6.8	-1.4	.	1
CCOC(=O)c1[nH]c2ccccc2c1NC(=O)c1ccc(S(=O)(=O)N2CCCC2)cc1	-0.6	90.4	1.7	1.8	87.1	1
Cc1ccc(C)c(NC(=O)c2ccccc2NS(=O)(=O)c2cc([N+](=O)[O-])ccc2C)c1	62.5*	5.8	27.0	1.3	11.1	1
CCn1c(-c2ccc(C)cc2)n[nH]c1=S	-6.8	110.2	51.8*	2.7	106.5	1
COc1ccc(NC(=S)NCCSc2ccc(Cl)cc2)c(OC)c1	99.9*	67.8	-16.0	-5.7	74.8	1.1
OC(CN1CCN(Cc2ccccc2)CC1)c1ccccc1 (stereo not given)	69.3*	.	-5.1	-1.7	.	1
N#Cc1cc(Oc2ccccc2)c(-n2nnc3ccccc32)cc1C#N	-3.5	75.6	-10.3	-3.8	84.2	1
